# Screens from PubChem BioAssay.
# Jurkat NFkB inh: inhibitors of induced NF-kB luciferase reporter, primary screen, TCR NF-kB activation inhibitor project, cell-based, luminescence, uHTS; Jurkat, PMA/ionomycin-induced NF-kB luciferase reporter; inhibition, % at 4 µM; hit rate 0.53% among 330,000; in the data active = inhibition above about 50%
# miR122 inh: miR-122 Renilla sensor signal increase in Huh7, primary screen, miR-122 inhibitor project, cell-based, single point, plate reader | Huh7 miR-122 Renilla luciferase sensor, 48 h; neutral wells = 0, positive control = 100 | activation (reporter increase), % at 12.5 µM | hit rate 0.3% among 340,000;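 active = mean replicate activation score at least 90 and every replicate individually at or above 90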;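 also: higher luciferase means less miR-122 activity so hits act as miR-122 inhibitors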
# NR2E3 ag-1: NR2E3 agonists in two-hybrid cells, primary screen, cell-based, luminescence, CHO-S, Gal4-NCOR/VP16-NR2E3; Photoreceptor-specific nuclear receptor (Homo sapiens), Q9Y5X4; hit rate 0.35% among 360,000; luciferase; AID 602229, 2012; inhibition of corepressor binding, % at 3.98 µM;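 active = inhibition above the mean of all tested compounds plus 3 SD, cut at about 70% in these data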;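 also: 0% = DMSO with NR2E3 transfected cells and 100% = cells lacking NR2E3 construct; higher means lower luciferase signal from less NR2E3 corepressor binding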
# Target sequence (Q9Y5X4 whole entry, looked up, the tested form may be a part): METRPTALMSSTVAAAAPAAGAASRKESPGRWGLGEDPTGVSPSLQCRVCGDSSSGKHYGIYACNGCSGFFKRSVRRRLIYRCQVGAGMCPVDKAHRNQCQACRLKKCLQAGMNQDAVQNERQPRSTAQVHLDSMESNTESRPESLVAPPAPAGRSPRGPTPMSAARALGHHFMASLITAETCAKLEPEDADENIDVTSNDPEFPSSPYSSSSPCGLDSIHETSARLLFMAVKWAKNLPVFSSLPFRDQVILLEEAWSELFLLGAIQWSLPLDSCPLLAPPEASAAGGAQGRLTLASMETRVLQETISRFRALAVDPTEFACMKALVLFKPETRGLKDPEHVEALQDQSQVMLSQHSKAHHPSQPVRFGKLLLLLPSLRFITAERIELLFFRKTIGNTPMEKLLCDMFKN
# NR2E3 ag-2: inhibitors of NR2E3-RetCOR corepressor binding, primary screen, NR2E3 agonist project, biochemical, TR-FRET, GST-NR2E3, biotin-RetCOR; 1536-well; Photoreceptor-specific nuclear receptor (Homo sapiens), Q9Y5X4; inhibition of corepressor binding, % at 4.78 µM; AID 2300, 2010; hit rate 0.12% among 320,000;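 active = percent inhibition above the cutoff of mean plus 3 SD of all tested compounds, set per screening campaign, cut at about 20% in these data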;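 also: 0% = DMSO wells and 100% = biotin wells as full block of FRET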
#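 System: GST-NR2E3 and biotin-RetCOR proteins; probe or stimulus: 7 nM biotin-RetCOR; doses: compound at 4.8 µM, single dose; schedule: Compound–protein incubation for 5 h at 4 °C; detection: time-resolved FRET; read-out: percent inhibition; controls: biotin wells as high control, 0.6% DMSO wells as low control; format: 1536-well plates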
# 697 NFkB inh: inhibitors of PMA/ionomycin-induced NF-kB reporter, 697 cells, primary screen, B-cell NF-kB inhibitor project, cell-based, luminescence, uHTS | AID 435022, 2010 | inhibition, % at 4 µM | hit rate 0.33% among 330,000 | 697 B-cell NF-kB luciferase reporter, 16 h; in the data active = inhibition above about 35%
# FGF22 binding: binders of human FGF22 protein, primary screen, FGF22 synaptogenesis inhibitor project, biophysical, thermal shift, single point. activity (Tm shift, normalised), % at 9.99 µM. AID 651658, 2012. Fibroblast growth factor 22 (Homo sapiens), Q9HCT0. recombinant FGF22 thermal shift, SYPRO orange fluorescence; percent of sucrose octasulfate shift, DMSO zero. hit rate 1.5% among 340,000;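 active = mean Tm shift, scaled 0 neutral to 100 positive control, at about 1.3% or above, every replicate too, limit read from the data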
# Target sequence (Q9HCT0 whole entry, looked up): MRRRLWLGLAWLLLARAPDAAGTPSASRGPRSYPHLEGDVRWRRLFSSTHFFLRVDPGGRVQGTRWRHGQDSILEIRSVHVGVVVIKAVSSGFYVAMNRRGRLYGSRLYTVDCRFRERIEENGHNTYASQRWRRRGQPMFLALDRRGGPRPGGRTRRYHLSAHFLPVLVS
# 697 NFkB conf: PMA/ionomycin-induced NF-kB reporter inhibitors, 697 retest, confirmation, B-cell NF-kB inhibitor project, cell-based, luminescence, single concentration; shares compounds with 697 NFkB inh; 697 B-cell NF-kB luciferase, 16 h; inhibition, % at 4 µM; hit rate 35% among 2,000; in the data active = inhibition mostly above about 28%, no sharp cut-off; inactive = mostly below about 22%
# Numbers without * were called inactive; i = inactive; · = not tested or not shown; [ ] = another dose, or the depositor's remark. A selection: hits, their analogues and other compounds. The true share with any hit is near 2.2%.
SMILES,Jurkat NFkB inh,miR122 inh,NR2E3 ag-1,NR2E3 ag-2,697 NFkB inh,FGF22 binding,697 NFkB conf
C[C@@H]1CN([C@H](C)CO)S(=O)(=O)c2ccc(C#Cc3cccc(F)c3)cc2O[C@H]1CN(C)C(=O)CN1CCOCC1,·,13.4[16.7 µM],·,·,·,0.0,·
C/C(N)=C(/C#N)C(=O)COC(=O)c1cc(C)n(-c2ccc(F)cc2)c1C,-60.7,8.6,-63.3,9.6,-498.0,-0.6,-294.5
COc1ccc(NC(=O)Nc2ccc3c(c2)C(=O)N([C@H](C)CO)C[C@H](C)[C@@H](CN(C)S(=O)(=O)c2cccs2)OCCCC[C@@H](C)O3)cc1,·,3.8[16.7 µM],·,·,·,-0.6,·
C[C@@H]1CN([C@@H](C)CO)C(=O)c2cc(C#CC3CC3)cnc2O[C@H]1CN(C)C(=O)c1ccccc1,·,0.0[16.7 µM],·,·,·,0.1,·
COc1ccc2[nH]c3nc(SC(C)C)nnc3c2c1,-130.0,6.0,-148.4,-3.2,-328.3,·,-342.8
CCN(CC)CCOC(=O)c1ccc(NC(=O)COc2cc(=O)n(CC)c3ccccc23)cc1,5.3,-1.3,6.2,2.1,39.3*,·,44.8*
CCCC(=O)Nc1ccc2c(c1)C(=O)N(C)C[C@H](OC)[C@@H](C)CN(C(C)=O)[C@@H](C)CO2,·,3.7[16.7 µM],·,·,·,0.1,·
CCCCSc1nnc2c(n1)[nH]c1ccccc12,-122.5,0.1,-126.4,-0.5,-313.6,·,-131.6
O=[N+]([O-])c1ccc(Sc2ncccn2)c([N+](=O)[O-])c1,-1.0,-1.9,-18.3,-2.1,40.0*,0.0,21.2
N#CC1=C(N)Oc2cc(Nc3ccccc3)ccc2C1c1ccncc1 (centres undefined),-8.5,-4.4,19.9,0.7,37.1*,·,41.0*
COc1ccc(CCNC(=O)c2n[nH]c(=O)c3ccccc23)cc1,-1.0,0.8,-33.6,1.6,-4.4,·,·
COc1cc2c(cc1C1NC(=S)NC(C)=C1C(N)=O)CCCC2 (centres undefined),-22.0,·,4.1,2.4,42.6*,0.6,0.9
COc1ccc(-c2cc(C(=O)N(C)CC(=O)Nc3ccccc3Br)c3ccccc3n2)cc1OC,19.7,-4.1,2.0,1.3,44.4*,-0.1,20.9
C[C@@H]1CCCCO[C@@H](CN(C)C(=O)Nc2ccccc2)[C@H](C)CN([C@@H](C)CO)C(=O)c2cc(N(C)C)ccc2O1,·,-5.9[16.7 µM],·,·,·,-0.8,·
CCC1(c2ccc(Cl)cc2)NC(=O)N(CC(=O)NC2CCCC(C)C2C)C1=O (centres undefined),22.4,-3.8,20.3,·,38.5*,-0.1,-0.7
C[C@@H]1CN([C@H](C)CO)C(=O)Cc2cc(N(C)C)ccc2O[C@H]1CN(C)Cc1ccc(C(=O)Nc2ccccc2N)cc1,·,84.8[16.7 µM],·,·,·,-0.6,·
CC(C)(C)C(=O)NNC(=O)c1cnccn1,0.5,·,0.0,2.1,45.3*,0.1,10.2
Cc1cc(Nc2ccccc2Cl)c2ccccc2n1,15.2,7.0,-9.9,-1.1,-16.0,·,·
CCc1ccccc1NC(=O)CSc1nnc([C@@H]2CCCN2C(=O)OC(C)(C)C)o1,-14.6,-7.2,3.3,-2.5,35.7*,·,16.0
C[C@H]1CN([C@@H](C)CO)C(=O)c2cc(C3=CCCCC3)cnc2O[C@@H]1CN(C)S(=O)(=O)c1cn(C)cn1,·,6.9[16.7 µM],·,·,·,-0.1,·
CCCNC(=O)N1CC2(CN(Cc3nccs3)C2)c2c([nH]c3cc(OC)ccc23)[C@H]1CO,·,·,·,·,·,0.1,·
COc1ccc(-c2nc(CSCC(=O)NCc3ccco3)c(C)o2)cc1,29.4,-11.3,51.7,1.8,37.8*,·,43.2*
O=C(Nc1ccc2c(c1)CCCN2C(=O)c1ccccc1)c1ccccc1Br,-12.9,·,11.7,-1.9,-333.3,0.0,-180.0
Cc1sc2ncnc(Nc3ccccc3)c2c1C,2.6,4.6,8.0,1.5,-7.3,·,·
CCN1/C(=C2\C(=O)N(C)C(=S)N2c2ccccc2)C=Cc2ccccc21,-10.2,-2.0,-9.7,-5.9,9.8,-0.5,·
SMILES,Jurkat NFkB inh,miR122 inh,NR2E3 ag-1,NR2E3 ag-2,697 NFkB inh,FGF22 binding,697 NFkB conf
CCC(=O)N(C)C[C@H]1Oc2cc(C#CC(C)C)ccc2S(=O)(=O)N([C@@H](C)CO)C[C@H]1C,·,-19.9[16.7 µM],·,·,·,0.1,·
O=C(NNc1ccccc1)OCc1ccccc1,·,7.5,-21.9,·,·,-0.3,·
CCC(=O)N(C)C[C@@H]1Oc2cc(C#C[C@@H](C)O)ccc2S(=O)(=O)N([C@H](C)CO)C[C@@H]1C,·,-1.4[16.7 µM],·,·,·,0.3,·
Cc1cc2nc(-c3ccc(SCC(=O)NC(C)C)nc3)[nH]c2cc1C,-69.7,·,·,2.0,-44.3,·,·
CC1(c2nnc(-c3cccc(Cl)c3)o2)CC(c2cccc(Cl)c2)=NO1 (centres undefined),32.5,-3.7,-1.4,0.4,37.3*,-0.1,37.2*
CCC(=O)Nc1ccc2c(c1)C(=O)N(C)[C@H]1CC[C@@H](CC(=O)NCCN3CCCCC3)O[C@H]1CO2,·,2.0[16.7 µM],·,·,·,0.1,·
COCCCn1c(=O)/c(=C\c2cccc(OC)c2OC)s/c1=C(/C#N)C(=O)Nc1ccc(C(=O)O)cc1,-3.0,2.8,-10.6,4.3,43.3*,-0.4,36.7*
COc1ccccc1C#Cc1cnc2c(c1)C(=O)N([C@@H](C)CO)C[C@H](C)[C@@H](CN(C)C(C)=O)O2,·,-5.1[16.7 µM],·,·,·,-0.1,·
C[C@H](CO)N1C[C@H](C)[C@H](CN(C)C(=O)C2CCC2)Oc2ncc(C3=CCCC3)cc2C1=O,·,21.6[16.7 µM],·,·,·,-0.1,·
CN(C)C(=O)C[C@@H]1C[C@H]2c3cc(NC(=O)Nc4ccccc4)ccc3O[C@H]2[C@@H](CO)O1,·,-4.4[16.7 µM],·,·,·,-0.1,·
CC(=O)Nc1ccc2nc(SCC(=O)O)sc2c1,-9.0,·,5.7,0.6,35.9*,·,7.4
Cc1nnnn1/C(=C\c1ccccc1)C(=O)OCC(=O)Nc1cccc(S(=O)(=O)N(C)C)c1,6.5,11.6,38.7,5.7,-9.1,-0.6,·
Cc1csc(SCC(=O)NCc2ccccc2)n1,2.9,·,-4.3,3.5,0.3,-0.1,·
CNC(=S)N/N=C/c1cn(CCOc2cccc(OC)c2)c2ccccc12,-8.2,·,-8.4,-0.2,39.5*,·,-10.9
